Tests used:
[1] = molecular target: T1, UDP-glucuronosyltransferase 2B15 (Homo sapiens, UniProt P54855); assay: Activity of human UGT2B15 expressed in microsomes isolated from baculovirus infected insect cell assessed as enzyme-mediated 2-mercapto-3-(4-((6-methoxy-1-methyl-1H-benzo[d]imidazol-2-yl)methoxy)phenyl)propanoic acid formation at 20 uM after 4 hrs by radio-HPLC/LC-MS/MS analysis in presence of UDPGA; format: ADME
T1 sequence (P54855 whole entry): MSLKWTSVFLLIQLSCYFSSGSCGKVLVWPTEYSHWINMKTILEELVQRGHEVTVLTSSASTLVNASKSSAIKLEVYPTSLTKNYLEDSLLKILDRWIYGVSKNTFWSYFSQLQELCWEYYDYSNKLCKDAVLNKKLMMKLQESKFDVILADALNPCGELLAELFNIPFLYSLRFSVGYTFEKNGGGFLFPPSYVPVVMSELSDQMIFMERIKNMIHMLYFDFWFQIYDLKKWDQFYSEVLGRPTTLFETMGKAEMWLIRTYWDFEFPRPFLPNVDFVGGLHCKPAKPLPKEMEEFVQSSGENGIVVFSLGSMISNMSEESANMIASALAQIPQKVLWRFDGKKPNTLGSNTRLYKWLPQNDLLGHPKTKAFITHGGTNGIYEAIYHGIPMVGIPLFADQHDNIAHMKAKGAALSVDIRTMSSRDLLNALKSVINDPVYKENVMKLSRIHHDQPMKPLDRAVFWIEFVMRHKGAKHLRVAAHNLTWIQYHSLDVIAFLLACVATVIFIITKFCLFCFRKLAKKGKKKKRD

[2] = molecular target: Cytochrome P450 3A4 (Homo sapiens, UniProt P08684); assay: Activity of human CYP3A4 expressed in microsomes isolated from baculovirus infected insect cell assessed as enzyme-mediated 5-(4-((6-methoxy-1H-benzo[d]imidazol-2-yl)methoxy)benzyl)thiazolidine-2,4-dione formation at 20 uM after 2 hrs by radio-HPLC/LC-MS/MS analysis in presence of NADPH-generating system and NADPH-generating system/SAM; format: ADME
[3] = molecular target: Cytochrome P450 2D6 (Homo sapiens, UniProt P10635); assay: Activity of human CYP2D6 expressed in microsomes isolated from baculovirus infected insect cell assessed as enzyme-mediated 2-mercapto-3-(4-((6-methoxy-1-methyl-1H-benzo[d]imidazol-2-yl)methoxy)phenyl)propanamide formation at 20 uM after 2 hrs by radio-HPLC/LC-MS/MS analysis in presence of NADPH-generating system and NADPH-generating system/SAM; format: ADME
[4] = molecular target: T2, UDP-glucuronosyltransferase 1A3 (Homo sapiens, UniProt P35503); assay: Activity of human UGT1A3 expressed in microsomes isolated from baculovirus infected insect cell assessed as enzyme-mediated 2-mercapto-3-(4-((6-methoxy-1-methyl-1H-benzo[d]imidazol-2-yl)methoxy)phenyl)propanoic acid formation at 20 uM after 4 hrs by radio-HPLC/LC-MS/MS analysis in presence of UDPGA, UDPGA/SAM and NADPH-generating system in presence of UDPGA and UDPGA/SAM; format: ADME
T2 sequence (P35503 whole entry): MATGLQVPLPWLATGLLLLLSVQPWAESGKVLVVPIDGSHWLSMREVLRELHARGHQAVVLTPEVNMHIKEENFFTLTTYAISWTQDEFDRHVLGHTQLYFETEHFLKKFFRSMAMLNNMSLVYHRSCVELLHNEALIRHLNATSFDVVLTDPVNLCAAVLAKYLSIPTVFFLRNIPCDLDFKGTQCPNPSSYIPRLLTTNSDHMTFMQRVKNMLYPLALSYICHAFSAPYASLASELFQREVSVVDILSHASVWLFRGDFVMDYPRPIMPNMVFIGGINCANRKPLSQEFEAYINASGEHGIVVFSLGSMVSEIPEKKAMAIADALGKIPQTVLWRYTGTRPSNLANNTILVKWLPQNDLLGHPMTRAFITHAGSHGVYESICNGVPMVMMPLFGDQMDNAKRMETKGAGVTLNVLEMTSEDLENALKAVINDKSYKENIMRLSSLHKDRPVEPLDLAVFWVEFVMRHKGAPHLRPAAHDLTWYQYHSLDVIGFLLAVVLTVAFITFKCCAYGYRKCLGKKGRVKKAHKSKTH
How it was run: (§1)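 Alamethicin (50 μg/mg protein, 15 min on ice) pretreated expressed human UGT microsomes (1 mg/ml protein) from baculovirus-infected insect cells. Incubation with [¹⁴C]rivoglitazone (20 μM) in 100 mM Tris-HCl (pH 7.5) with 10 mM MgCl₂, started by 5 mM UDPGA, 4 h at 37°C with shaking. UGT insect-cell control supersomes were run alongside. Acetonitrile stop, concentrated supernatant analysed by radio-HPLC, LC-MS and LC-MS/MS.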

[5] = molecular target: T2, UDP-glucuronosyltransferase 1A3; assay: Activity of human UGT1A3 expressed in microsomes isolated from baculovirus infected insect cell assessed as enzyme-mediated (2S,3S,4S,5R,6R)-3,4,5-trihydroxy-6-(5-(4-((6-methoxy-1-methyl-1H-benzo[d]imidazol-2-yl)methoxy)benzyl)-2,4-dioxothiazolidin-3-yl)tetrahydro-2H-pyran-2-carboxylic acid formation at 20 uM after 4 hrs by radio-HPLC/LC-MS/MS analysis in presence of UDPGA and UDPGA/SAM; format: ADME; how it was run: as §1
[6] = molecular target: T3, Cytochrome P450 2C8 (Homo sapiens, UniProt P10632); assay: Activity of human CYP2C8 expressed in microsomes isolated from baculovirus infected insect cell assessed as enzyme-mediated 2-hydroxy-3-(4-((6-methoxy-1-methyl-1H-benzo[d]imidazol-2-yl)methoxy)phenyl)propanamide formation at 20 uM after 2 hrs by radio-HPLC/LC-MS/MS analysis in presence of NADPH-generating system and NADPH-generating system/SAM; format: ADME
T3 sequence (P10632 whole entry): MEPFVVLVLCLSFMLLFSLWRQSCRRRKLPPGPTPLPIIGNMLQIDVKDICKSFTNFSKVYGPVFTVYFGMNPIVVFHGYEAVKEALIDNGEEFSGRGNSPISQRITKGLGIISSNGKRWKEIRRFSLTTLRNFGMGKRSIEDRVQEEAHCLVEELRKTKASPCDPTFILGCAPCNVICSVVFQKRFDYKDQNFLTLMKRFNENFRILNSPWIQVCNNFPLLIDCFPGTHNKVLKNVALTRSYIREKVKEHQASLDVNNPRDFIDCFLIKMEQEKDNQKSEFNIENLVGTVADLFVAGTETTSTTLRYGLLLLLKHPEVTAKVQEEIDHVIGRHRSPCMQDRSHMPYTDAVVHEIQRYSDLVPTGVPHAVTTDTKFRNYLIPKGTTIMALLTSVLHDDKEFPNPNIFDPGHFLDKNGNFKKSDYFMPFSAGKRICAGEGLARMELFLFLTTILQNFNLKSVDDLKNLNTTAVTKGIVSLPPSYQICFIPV
How it was run: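 Baculovirus/insect-cell microsomes expressing single human CYPs, 1 mg/ml protein, with 50 mM potassium phosphate (pH 7.4) or 100 mM Tris-HCl (pH 7.5). NADPH-generating system: 2 mM NADP⁺, 20 mM glucose 6-phosphate, 2 units/ml G6PDH, 10 mM MgCl₂. [¹⁴C]rivoglitazone at 20 μM, 2 h at 37°C with shaking. Control used insect-cell control supersomes. Stopped with acetonitrile; supernatant concentrated under nitrogen; metabolites analysed by radio-HPLC, LC-MS and LC-MS/MS.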

[7] = Drug metabolism in monkey hepatocytes assessed as formation of 3-(4-((6-methoxy-1-methyl-1H-benzo[d]imidazol-2-yl)methoxy)phenyl)-2-(methylthio)propanamide at 30 uM after 3 hrs by radio-HPLC/LC-MS/MS analysis in presence of NADPH-generating system/SAM; settings: cynomolgus monkey

Cytochrome P450 3A4, sequence (P08684 whole entry): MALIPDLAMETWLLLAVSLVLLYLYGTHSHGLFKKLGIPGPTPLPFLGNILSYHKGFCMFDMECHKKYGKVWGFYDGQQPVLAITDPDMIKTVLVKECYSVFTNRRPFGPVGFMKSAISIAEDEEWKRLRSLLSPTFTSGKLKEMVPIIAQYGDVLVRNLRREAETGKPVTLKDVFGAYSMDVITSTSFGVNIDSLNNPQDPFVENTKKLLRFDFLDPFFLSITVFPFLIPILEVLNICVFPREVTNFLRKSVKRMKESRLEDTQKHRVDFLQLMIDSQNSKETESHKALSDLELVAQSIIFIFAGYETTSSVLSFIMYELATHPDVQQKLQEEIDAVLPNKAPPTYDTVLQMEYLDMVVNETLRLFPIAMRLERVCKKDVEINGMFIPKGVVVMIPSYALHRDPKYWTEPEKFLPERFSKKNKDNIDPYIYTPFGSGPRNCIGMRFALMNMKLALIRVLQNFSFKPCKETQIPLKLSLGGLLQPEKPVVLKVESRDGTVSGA
Cytochrome P450 2D6, sequence (P10635 whole entry): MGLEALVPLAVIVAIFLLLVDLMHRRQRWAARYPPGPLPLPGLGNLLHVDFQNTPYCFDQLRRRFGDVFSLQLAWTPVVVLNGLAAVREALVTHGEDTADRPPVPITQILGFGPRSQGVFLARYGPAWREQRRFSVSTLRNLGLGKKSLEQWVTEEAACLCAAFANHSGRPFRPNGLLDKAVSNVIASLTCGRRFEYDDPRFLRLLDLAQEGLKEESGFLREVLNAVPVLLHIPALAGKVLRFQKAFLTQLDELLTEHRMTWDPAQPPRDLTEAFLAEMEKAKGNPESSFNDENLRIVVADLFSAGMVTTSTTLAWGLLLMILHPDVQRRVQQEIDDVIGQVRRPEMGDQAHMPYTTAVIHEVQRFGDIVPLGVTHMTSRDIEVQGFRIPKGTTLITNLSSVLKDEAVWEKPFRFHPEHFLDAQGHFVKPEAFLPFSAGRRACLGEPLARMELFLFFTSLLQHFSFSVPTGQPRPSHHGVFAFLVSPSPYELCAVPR

Drug metabolism [1]: metabolite_not_detected
Drug metabolism [2]: metabolite_detected
Drug metabolism [3]: metabolite_detected
Drug metabolism [4]: metabolite_detected
Drug metabolism [5]: metabolite_detected
Drug metabolism [6]: metabolite_detected
Drug metabolism [7]: metabolite_detected
SMILES: COc1ccc2nc(COc3ccc(C[14CH]4SC(=O)NC4=O)cc3)n(C)c2c1.Cl (racemic)

Reference: ChEMBL document CHEMBL3526048, “In vitro metabolism of rivoglitazone, a novel peroxisome proliferator-activated receptor γ agonist, in rat, monkey, and human liver microsomes and freshly isolated hepatocytes” (Drug Metab Dispos, 2011)
